For data set [1], the target named is 5-hydroxytryptamine receptor 2B (Homo sapiens, UniProt P41595). Briefly: Binding affinity to 5HT2B. The method, boiled down:
(§1)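 Ki values come from radioligand binding run by the NIMH Psychoactive Drug Screening Program (PDSP) under its standard conditions. Values are means ± SEM from triplicate assays.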

Data set [2] deals with T1, 5-hydroxytryptamine receptor 1A (Homo sapiens, UniProt P08908).
T1 sequence (P08908 whole entry): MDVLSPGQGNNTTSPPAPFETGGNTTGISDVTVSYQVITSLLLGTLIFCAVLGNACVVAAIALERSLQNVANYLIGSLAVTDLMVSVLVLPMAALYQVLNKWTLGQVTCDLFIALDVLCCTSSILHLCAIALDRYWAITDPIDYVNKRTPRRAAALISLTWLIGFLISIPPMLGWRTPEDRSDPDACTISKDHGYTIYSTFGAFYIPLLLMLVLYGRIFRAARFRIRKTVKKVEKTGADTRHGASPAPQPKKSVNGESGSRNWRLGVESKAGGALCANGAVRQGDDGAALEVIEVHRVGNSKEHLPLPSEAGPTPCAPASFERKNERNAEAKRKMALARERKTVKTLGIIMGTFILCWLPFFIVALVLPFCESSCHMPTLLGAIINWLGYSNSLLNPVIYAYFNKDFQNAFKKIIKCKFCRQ
The data set can be described thus: Binding affinity to 5HT1A. The procedure, abridged:
as §1

The species entered for data set [3] is Rattus norvegicus. The data set can be described thus: Selectivity ratio of Ki for rat sigma2 receptor to Ki rat sigma1 receptor. The method, boiled down:
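The ratio is Ki(σ2) divided by Ki(σ1). σ1 Ki came from [³H](+)-pentazocine displacement in rat brain homogenate. σ2 Ki came from [³H]DTG displacement in PC12 cell preparation, a cell line that overexpresses σ2. Both Ki values are triplicate means; ratios above 1 mean σ1-selective.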

Data set [4] addresses D(2) dopamine receptor (Homo sapiens, UniProt P14416). The data set can be described thus: Binding affinity to dopamine D2. The procedure, abridged:
as §1

For data set [5], the target named is Sigma non-opioid intracellular receptor 1 (Rattus norvegicus, UniProt Q9R0C9). Briefly: Displacement of [3H]pentazocine from sigma1 receptor in rat brain homogenate. Type of data set: tissue-based. The procedure, abridged:
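σ1 affinity was measured by competitive displacement of [³H](+)-pentazocine from rat brain homogenate, using a competitive modification of the Kovacs and Larson protocol. Ki is reported as mean ± SEM from triplicate assays.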
(In a radioligand displacement assay an active substance lowers the binding of a labelled ligand.)

Data set [6] is described as follows: Displacement of [3H]DTG from sigma2 receptor in rat PC12 cells. The settings on record: pc-12.
The nature of data set [7]: Drug uptake in baboon cingulate cortex at 100 MBq, iv. The format is ADME. Particulars: papio hamadryas, in vivo; call rule not given here. The procedure, abridged:
(§2)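 Anaesthetized Papio hamadryas baboon; radiotracer given iv at 100 MBq in 3 mL saline, specific activity 73 GBq/μmol. Dynamic brain PET started just before injection and ran 60 min. Voxel values were decay-corrected to injection time and converted to % injected dose/mL. Regional time-activity curves came from coregistered regions of interest.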

Data set [8] in a line: Drug uptake in baboon frontal cortex at 100 MBq, iv. Type of data set: ADME, organism-based. The settings on record: papio hamadryas, in vivo. The method, boiled down: as §2
Data set [9] in a line: Drug uptake in baboon striatum at 100 MBq, iv. The format is ADME, organism-based. Particulars: papio hamadryas, in vivo. The method, boiled down:
as §2

Data set [10] is described as follows: Drug uptake in baboon brain at 100 MBq, iv in presence of haloperidol. The format is ADME, organism-based. The settings on record: papio hamadryas, in vivo. The method, boiled down: (§3)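 Anaesthetized Papio hamadryas baboon; radiotracer given iv at 100 MBq in 3 mL saline, specific activity 73 GBq/μmol. Haloperidol (1 mg/kg) given iv 5 min before the tracer. Dynamic PET over 60 min, then whole-body acquisition for 2 min at each of six bed positions. Uptake expressed as decay-corrected % injected dose/mL.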

Data set [11] can be described thus: Drug uptake in baboon liver at 100 MBq, iv in presence of haloperidol. Type of data set: ADME, organism-based. Particulars: papio hamadryas, in vivo. The procedure, abridged: as §3
Data set [12] in a line: Drug uptake in baboon kidney at 100 MBq, iv in presence of haloperidol. Type of data set: ADME, organism-based. Particulars: papio hamadryas, in vivo. The method, boiled down: as §3
Data set [13] in a line: Drug uptake in baboon bladder at 100 MBq, iv in presence of haloperidol. Type of data set: ADME, organism-based, Urinary bladder. The settings on record: papio hamadryas, in vivo. The method, boiled down: as §3
A short description of data set [14]: Lipophilicity, log D of the compound. The format is physicochemical. Particulars: HPLC retention time. The procedure, abridged: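 Log D estimated by HPLC retention time on a C-18 column. Mobile phase methanol/0.05 M potassium phosphate buffer (65:35 v/v, pH 7.47) at 0.3 mL/min, UV 254 nm. Calibrated against standards of known log D (aniline, benzene, toluene, cumene, triphenylamine, hexachlorobenzene) using an exponential fit. Injections in triplicate and averaged.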

Molecules are shown by their SMILES. A value given as a limit tells only on which side of the number the result lay.

Sigma non-opioid intracellular receptor 1, sequence (Q9R0C9 whole entry): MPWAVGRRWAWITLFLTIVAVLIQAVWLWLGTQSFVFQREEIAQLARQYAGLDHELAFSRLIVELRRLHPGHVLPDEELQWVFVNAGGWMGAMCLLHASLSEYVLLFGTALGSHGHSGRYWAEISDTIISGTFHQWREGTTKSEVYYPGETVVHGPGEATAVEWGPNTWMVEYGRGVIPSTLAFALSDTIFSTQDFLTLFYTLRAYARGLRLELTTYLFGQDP
D(2) dopamine receptor, sequence (P14416 whole entry): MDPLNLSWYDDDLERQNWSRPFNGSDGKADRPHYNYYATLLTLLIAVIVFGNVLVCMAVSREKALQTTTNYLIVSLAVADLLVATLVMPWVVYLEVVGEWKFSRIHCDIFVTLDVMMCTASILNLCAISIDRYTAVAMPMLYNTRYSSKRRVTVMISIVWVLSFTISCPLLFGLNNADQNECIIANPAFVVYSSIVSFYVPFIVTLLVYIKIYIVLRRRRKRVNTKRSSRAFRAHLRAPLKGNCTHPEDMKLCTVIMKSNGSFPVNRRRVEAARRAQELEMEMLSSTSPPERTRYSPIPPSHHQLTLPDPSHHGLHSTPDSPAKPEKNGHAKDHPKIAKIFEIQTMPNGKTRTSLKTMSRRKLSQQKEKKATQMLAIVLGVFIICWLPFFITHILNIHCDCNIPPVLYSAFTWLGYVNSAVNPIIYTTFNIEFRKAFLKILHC
5-hydroxytryptamine receptor 2B, sequence (P41595 whole entry): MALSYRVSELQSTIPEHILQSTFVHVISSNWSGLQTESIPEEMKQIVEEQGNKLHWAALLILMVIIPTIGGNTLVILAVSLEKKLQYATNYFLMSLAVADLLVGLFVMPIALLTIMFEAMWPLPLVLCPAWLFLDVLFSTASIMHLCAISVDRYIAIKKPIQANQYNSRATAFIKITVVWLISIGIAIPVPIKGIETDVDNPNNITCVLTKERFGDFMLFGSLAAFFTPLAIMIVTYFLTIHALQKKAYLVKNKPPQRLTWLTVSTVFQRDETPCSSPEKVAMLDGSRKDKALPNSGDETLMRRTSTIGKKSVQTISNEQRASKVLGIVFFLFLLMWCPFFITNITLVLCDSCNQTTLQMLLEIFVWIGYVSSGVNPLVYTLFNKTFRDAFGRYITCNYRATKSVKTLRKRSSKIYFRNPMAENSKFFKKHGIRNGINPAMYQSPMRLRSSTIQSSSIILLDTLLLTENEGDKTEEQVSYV

Broadly, the Ki is a measure of affinity in units of concentration, obtained from inhibition or displacement. The low end stands for a stronger hold on the target, the high end for a looser hold on the target. Take `FCCCOc1ccc(CN2CCN(Cc3cc4ccccc4o3)CC2)cc1`: the Ki is 232 nM in data set [1]; 3300 nM in data set [2]; greater than 10000 nM in data set [4]; 14.7 nM in data set [5]; 752 nM in data set [6]. Besides, in data set [3], the Ratio Ki was 51.

For `FCCOc1ccccc1CN1CCN(Cc2cc3ccccc3o2)CC1`, the inhibition constant (Ki) in data set [1] is 57 nM; in data set [2], 3250 nM; in data set [4] it was greater than 10000 nM; in data set [5], 488 nM; in data set [6], 535 nM. Also, the Ratio Ki in data set [3] turned out to be 1.1.

As to `CCCOc1ccc(CN2CCN(Cc3cc4ccccc4o3)CC2)cc1`, the Ki in [1] is 655 nM; in data set [2], 4720 nM; in data set [4], greater than 10000 nM; in data set [5] it was 53.8 nM; in data set [6], 2400 nM. In data set [3], the Ratio Ki turned out to be 45.

For `COc1cccc(CN2CCN(Cc3cc4ccccc4o3)CC2)c1`, the inhibition constant (Ki) was determined as 28 nM in data set [1]; 373 nM in data set [2]; 5730 nM in [4]; 16.3 nM in [5]; 79.5 nM in data set [6]. Also, in data set [3], the Ratio Ki worked out at 4.9.

In the case of `c1ccc(CN2CCN(Cc3cc4ccccc4o3)CC2)cc1`, the Ki in data set [1] is 497 nM; in data set [2], 833 nM; in data set [4] it was greater than 10000 nM; in data set [5], 5.2 nM; in data set [6] it was 240 nM. Besides, in [3], the Ratio Ki worked out at 46.

Turning to `FCCCOc1cccc(CN2CCN(Cc3cc4ccccc4o3)CC2)c1`, the Ki was found to be 188 nM in data set [1]; 599 nM in data set [2]; 2920 nM in data set [4]; 232 nM in [5]; 2370 nM in data set [6]. In [3], the Ratio Ki amounted to 10.

In the case of `[11CH3]Oc1ccc(CN2CCN(Cc3cc4ccccc4o3)CC2)cc1`, the Drug uptake entry was “Active” in [7]; “Active” in data set [8]; “Active” in data set [9]; “Not Active” in [10]; “Not Active” in [11]; “Not Active” in data set [12]. The Drug uptake result in data set [13] is listed as “Not Active”.

On to `CCOc1cccc(CN2CCN(Cc3cc4ccccc4o3)CC2)c1`, for which the Ki was 302 nM in [1]; 1720 nM in [2]; 4540 nM in [4]; 80 nM in [5]; 238 nM in data set [6]. Also, the Ratio Ki in [3] was found to be 3.

As for `CCCOc1ccccc1CN1CCN(Cc2cc3ccccc3o2)CC1`, the Ki in data set [1] is 116 nM; in data set [2] it was 2460 nM; in data set [4], greater than 10000 nM; in data set [5], 79 nM; in [6] it was 778 nM. For the same compound, the Ratio Ki in data set [3] was 10.

As to `CCOc1ccc(CN2CCN(Cc3cc4ccccc4o3)CC2)cc1`, the Ki in data set [1] was determined as 262 nM; in data set [2], 3340 nM; in [4], 4870 nM; in data set [5] it was 10.6 nM; in [6], 393 nM. Further, in data set [3], the Ratio Ki came out at 37.

For `COc1ccccc1CN1CCN(Cc2cc3ccccc3o2)CC1`, the Ki in [1] turned out to be 9.7 nM; in [2] it was 806 nM; in [4], 5120 nM; in data set [5], 198 nM; in data set [6], 89 nM. Besides, the Ratio Ki in [3] stood at 0.45.

Take `FCCCOc1ccccc1CN1CCN(Cc2cc3ccccc3o2)CC1`: the inhibition constant Ki in data set [1] was 184 nM; in data set [2], 3380 nM; in data set [4], greater than 10000 nM; in data set [5], 9.1 nM; in [6] it was 542 nM. Also, the Ratio Ki in data set [3] was determined as 60.

With `FCCOc1cccc(CN2CCN(Cc3cc4ccccc4o3)CC2)c1`, the Ki in data set [1] was 244 nM; in [2] it was 469 nM; in data set [4] it was 2280 nM; in [5], 49.7 nM; in data set [6], 292 nM. For the same compound, the Ratio Ki in data set [3] is 5.9.

The term logD denotes the decadic logarithm of the distribution of all forms, ionised or not, between an organic phase and buffer at a given pH. A lower logD goes with a more hydrophilic compound. Turning to `COc1ccc(CN2CCN(Cc3cc4ccccc4o3)CC2)cc1`, the Ki in [1] came out at 15 nM; in data set [2], 2190 nM; in [4], 2700 nM; in data set [5] it was 2.7 nM; in data set [6], 103 nM. In data set [3], the Ratio Ki is 38. In data set [14], this compound gave a logD of 3.63.

In the case of `CCCOc1cccc(CN2CCN(Cc3cc4ccccc4o3)CC2)c1`, the Ki in data set [1] was 259 nM; in data set [2], 774 nM; in [4], 2980 nM; in data set [5], 177 nM; in data set [6], 1920 nM. Also, in data set [3], the Ratio Ki stood at 11.

Consider `CCOc1ccccc1CN1CCN(Cc2cc3ccccc3o2)CC1`, for which the Ki in data set [1] was 72 nM; in [2], 468 nM; in data set [4], 6000 nM; in data set [5] it was 37.1 nM; in data set [6], 295 nM. For the same compound, in [3], the Ratio Ki was 8.

The record behind these values is ChEMBL document CHEMBL1212881, “Design, synthesis, and structure-affinity relationships of regioisomeric N-benzyl alkyl ether piperazine derivatives as sigma-1 receptor ligands” (J Med Chem, 2010).
